Measurements reported in ChEMBL document CHEMBL1944532, “Synthesis and evaluation of anticancer activity of some novel 6-aryl-2-(p-sulfamylphenyl)-pyridazin-3(2H)-ones” (Eur J Med Chem, 2012).
Active and inactive are the calls of the source. No cut-off for these calls is given here.

How the values were obtained:
CCRF-CEM = test: Cytotoxicity against human CCRF-CEM cells assessed as cell growth at 10 uM after 48 hrs by SRB assay; type: functional; details: read-out: Activity
Summary of the method: (§1)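 NCI primary single-dose screen at 10^-5 M against the ~60 human tumour cell line panel. Cells grown in RPMI-1640 with 5% fetal calf serum and 2 mM L-glutamine and pre-incubated 24 h before compound addition. Compound added from DMSO solution with 48 h exposure. Growth read by sulforhodamine B protein staining.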

MDA-MB-231 = test: Cytotoxicity against human MDA-MB-231/ATCC cells after 48 hrs by SRB assay; type: functional; details: MDA-MB-231, 48 h
Summary of the method: (§2)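 NCI five-dose screen on the ~60-line human tumor panel. Cells grown in RPMI-1640 with 5% fetal calf serum and 2 mM L-glutamine, seeded at line-dependent density and preincubated 24 h. Compound added from DMSO at 10-fold dilutions from 10^-4 to 10^-8 M, continuous exposure 48 h. Growth read by sulforhodamine B protein stain. GI50, TGI and LC50 derived per line.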

PC-3 = test: Cytotoxicity against human PC3 cells assessed as cell growth at 10 uM after 48 hrs by SRB assay; type: functional; details: PC-3, 48 h, read-out: Activity
Summary of the method: (§3)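 NCI primary single-dose screen at 10^-5 M against the full panel of about 60 human tumor cell lines. Cells were in RPMI-1640 with 5% fetal calf serum and 2 mM L-glutamine and preincubated 24 h. Compound was given in DMSO with 48 h exposure. Growth was estimated by sulforhodamine B protein assay.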

MCF7 = test: Cytotoxicity against human MCF7 cells after 48 hrs by SRB assay; type: functional; details: MCF7, 48 h; summary of the method: as §2
NCI-H460 = test: Cytotoxicity against human NCI-H460 cells assessed as cell growth at 10 uM after 48 hrs by SRB assay; type: functional; details: NCI-H460, 48 h, read-out: Activity; summary of the method: as §3
A549 = test: Cytotoxicity against human A549/ATCC cells assessed as cell growth at 10 uM after 48 hrs by SRB assay; type: functional; details: A549, 48 h, read-out: Activity; summary of the method: as §1
U-251 [1] = test: Antitumor activity against human U251 cells implanted in mouse dosed qd for 4 days by formazan dye-based hollow fiber assay; type: functional, organism-based
Summary of the method: (§4)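 Cells grown inside polyvinylidene fluoride hollow fibers; each line implanted into both intraperitoneal and subcutaneous compartments in mice. Compound given ip at two doses on a QD x 4 schedule. Fibers then recovered and viable cell mass measured by formazan dye conversion. Scored 2 per dose giving ≥50% reduction in viable cell mass (%T/C 50).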

HOP-92 = test: Cytotoxicity against human HOP92 cells after 48 hrs by SRB assay; type: functional; details: HOP-92, 48 h
Summary of the method: (§5)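 NCI ~60-line panel in RPMI-1640 with 5% fetal calf serum and 2 mM L-glutamine, pre-incubated 24 h. Compound in DMSO tested at five 10-fold concentrations (10^-4 to 10^-8 M) with 48 h continuous exposure. Growth measured by sulforhodamine B protein assay. GI50 (50% net growth inhibition), TGI (total inhibition) and LC50 (50% net cell death) derived from dose-response.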

MDA-MB-435 = test: Cytotoxicity against human MDA-MB-435 cells assessed as cell growth at 10 uM after 48 hrs by SRB assay; type: functional; details: MDA-MB-435, 48 h, read-out: Activity; summary of the method: as §3
OVCAR-8 = test: Cytotoxicity against human OVCAR8 cells after 48 hrs by SRB assay; type: functional; details: OVCAR-8, 48 h; summary of the method: as §2
A498 = test: Cytotoxicity against human A498 cells after 48 hrs by SRB assay; type: functional; details: A498, 48 h; summary of the method: as §5
SNB-19 = test: Cytotoxicity against human SNB19 cells after 48 hrs by SRB assay; type: functional; details: SNB-19, 48 h
Summary of the method: (§6)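 NCI 60-cell-line five-dose screen. Cells were grown in 1640 medium with 5% fetal calf serum and 2 mM L-glutamine, with inoculum density set by cell line, and pre-incubated 24 h. Compound in DMSO was added at 10^-4 to 10^-8 M (10-fold steps) with 48 h continuous exposure. Growth was read by SRB protein assay, and GI50, TGI and LC50 were derived from dose-response.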

U-251 [2] = test: Cytotoxicity against human U251 cells assessed as cell growth at 10 uM after 48 hrs by SRB assay; type: functional; details: U-251, 48 h, read-out: Activity
Summary of the method: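 NCI primary one-dose screen at 10^-5 M against the full panel of about 60 human tumour cell lines, run to the NCI Drug Evaluation Branch protocol.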

OVCAR-4 = test: Cytotoxicity against human OVCAR4 cells after 48 hrs by SRB assay; type: functional; details: OVCAR-4, 48 h; summary of the method: as §2
T47D = test: Cytotoxicity against human T47D cells after 48 hrs by SRB assay; type: functional; summary of the method: as §6
COLO 205 = test: Antitumor activity against human COLO205 cells implanted in mouse dosed qd for 4 days by formazan dye-based hollow fiber assay; type: functional, organism-based; summary of the method: as §4
HCT-15 = test: Cytotoxicity against human HCT15 cells after 48 hrs by SRB assay; type: functional; details: HCT-15, 48 h; summary of the method: as §5
HOP-62 = test: Cytotoxicity against human HOP62 cells assessed as cell growth at 10 uM after 48 hrs by SRB assay; type: functional; details: HOP-62, 48 h, read-out: Activity; summary of the method: as §1
[3] = Toxicity in ip dosed athymic nude mouse assessed as lethality after 2 weeks; type: organism-based; details: in vivo
Summary of the method: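 Maximum tolerated dose determination in athymic nude mice. Single ip injection of 400, 200 or 100 mg/kg, one mouse per dose. Compound solubilized in DMSO. Feed and water ad libitum. Mice observed 2 weeks for body weight loss, lethality and other toxicity signs; sacrificed if weight loss exceeds 20%.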

MOLT-4 = test: Cytotoxicity against human MOLT4 cells after 48 hrs by SRB assay; type: functional; details: MOLT-4, 48 h; summary of the method: as §2
IGROV-1 = test: Cytotoxicity against human IGROV1 cells after 48 hrs by SRB assay; type: functional; details: IGROV-1, 48 h; summary of the method: as §5
EKVX = test: Cytotoxicity against human EKVX cells assessed as cell growth at 10 uM after 48 hrs by SRB assay; type: functional; details: read-out: Activity; summary of the method: as §1
Malme-3M = test: Cytotoxicity against human MALME-3M cells after 48 hrs by SRB assay; type: functional; summary of the method: as §2

Compound: CCc1ccc(-c2ccc(=O)n(-c3ccc(S(N)(=O)=O)cc3)n2)cc1
- growth at 10 µM (CCRF-CEM): 27.9%
- LC50 (MDA-MB-231): > 100 µM
- GI50 (MDA-MB-231; read-out: GI50): 12.1 µM
- GI50 (MDA-MB-231; read-out: pGI50 (converted)): 12 µM
- TGI (MDA-MB-231; read-out: pTGI): > 100 µM
- growth at 10 µM (PC-3): 35%
- LC50 (MCF7): > 100 µM
- GI50 (MCF7; read-out: GI50): 0.615 µM
- GI50 (MCF7; read-out: pGI50 (converted)): 0.617 µM
- TGI (MCF7; read-out: pTGI (converted)): 19.1 µM
- growth at 10 µM (NCI-H460): 12.6%
- growth at 10 µM (A549): 18%
- Activity (U-251 [1]): inactive
- LC50 (HOP-92): > 100 µM
- GI50 (HOP-92; read-out: GI50): 17.3 µM
- GI50 (HOP-92; read-out: pGI50 (converted)): 17.4 µM
- TGI (HOP-92; read-out: pTGI (converted)): 75.9 µM
- growth at 10 µM (MDA-MB-435): -17.9%
- LC50 (OVCAR-8): > 100 µM
- GI50 (OVCAR-8; read-out: GI50): 11 µM
- GI50 (OVCAR-8; read-out: pGI50 (converted)): 11 µM
- TGI (OVCAR-8; read-out: pTGI): > 100 µM
- LC50 (A498): > 100 µM
- GI50 (A498; read-out: GI50): 1.97 µM
- GI50 (A498; read-out: pGI50 (converted)): 1.95 µM
- TGI (A498; read-out: pTGI (converted)): 38 µM
- LC50 (SNB-19): > 100 µM
- GI50 (SNB-19; read-out: GI50): 4.41 µM
- GI50 (SNB-19; read-out: pGI50 (converted)): 4.37 µM
- TGI (SNB-19; read-out: pTGI (converted)): 36.3 µM
- growth at 10 µM (U-251 [2]): 35%
- LC50 (OVCAR-4): > 100 µM
- GI50 (OVCAR-4; read-out: GI50): > 100 µM
- GI50 (OVCAR-4; read-out: pGI50 (converted)): > 100 µM
- TGI (OVCAR-4; read-out: pTGI): > 100 µM
- LC50 (T47D): > 100 µM
- GI50 (T47D; read-out: GI50): 2.56 µM
- GI50 (T47D; read-out: pGI50 (converted)): 2.57 µM
- TGI (T47D; read-out: pTGI): > 100 µM
- Activity (COLO 205): inactive
- LC50 (HCT-15): > 100 µM
- GI50 (HCT-15; read-out: GI50): 0.661 µM
- GI50 (HCT-15; read-out: pGI50 (converted)): 0.661 µM
- TGI (HCT-15; read-out: pTGI): > 100 µM
- growth at 10 µM (HOP-62): 59.9%
- MTD at 336 h [3]: 400 mg/kg
- LC50 (MOLT-4): > 100 µM
- GI50 (MOLT-4; read-out: GI50): 0.573 µM
- GI50 (MOLT-4; read-out: pGI50 (converted)): 0.575 µM
- TGI (MOLT-4; read-out: pTGI): > 100 µM
- LC50 (IGROV-1): > 100 µM
- GI50 (IGROV-1; read-out: GI50): 3.81 µM
- GI50 (IGROV-1; read-out: pGI50 (converted)): 3.8 µM
- TGI (IGROV-1; read-out: pTGI): > 100 µM
- growth at 10 µM (EKVX): 69.1%
- LC50 (Malme-3M): 75.9 µM
- GI50 (Malme-3M; read-out: GI50): 0.188 µM
- GI50 (Malme-3M; read-out: pGI50 (converted)): 0.186 µM
- TGI (Malme-3M; read-out: pTGI (converted)): 16.2 µM
